A value given as a limit tells only on which side of the number the result lay.

Our source for the IC50 and inhibition values is ChEMBL document CHEMBL1131419, “Methoxy-substituted 3-formyl-2-phenylindoles inhibit tubulin polymerization” (J Med Chem, 1998).

The target of one assay is Tubulin (Bos taurus, UniProt Q6B856+Q862L2+Q862F3). Type of assay: protein assay.
Another assay concerns the target Tubulin (Bos taurus) (UniProt Q6B856+Q862L2+Q862F3). Briefly: Tested for its capability of competing with colchicine for binding to tubulin. Type of assay: protein assay. Particulars: concentration not given here. Set-up: concentration or dose not given beside the values. The method, boiled down: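 Calf brain tubulin (cycled, diluted 1:10 in PEM pH 6.6–6.7) incubated with 1 μM [3H]colchicine and 10 μM inhibitor (DMSO) for 30 min at 37 °C; GTP added on ice, mixture filtered through DEAE-cellulose filters, washed with PEM, bound radioactivity counted by liquid scintillation; no-tubulin mixtures as background. Mean of two independent experiments.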

As for `COc1ccc(-c2[nH]c3cc(F)ccc3c2C=O)cc1`, on Tubulin, the IC50 (commonly the point on the concentration scale where inhibition reaches its midpoint) was 1.8 µM.
Regarding `COc1ccc(-c2sc3cc(OC)ccc3c2C=O)cc1`, at Tubulin (Bos taurus), the inhibition – broadly, the share of the control response that was lost under treatment – was determined as 56%. The molecule further showed an IC50 against Tubulin of 1.8 µM.
As for `COc1ccc(-c2[nH]c3ccc(OC)cc3c2C=O)cc1`, the IC50 on Tubulin worked out at 4 µM.
Still for that read-out and setting: the value for `COc1ccc(-c2[nH]c3ccccc3c2C=O)cc1` was 3.3 µM.
At Tubulin (Bos taurus), `CCCC1Cc2cc(O)ccc2-c2c(C=O)c3ccc(O)cc3n21` (configuration not stated) had an inhibition of 40%. This molecule also registered an IC50 against Tubulin of 19 µM.
In turn, `CCCCC1Cc2cc(O)ccc2-c2c(C=O)c3ccc(O)cc3n21` (configuration not stated) displayed an IC50 against Tubulin of 8.9 µM.
In turn, `COc1ccc(-c2[nH]c3cc(OC)ccc3c2C=O)cc1` gave an inhibition on Tubulin (Bos taurus) of 23%. The same molecule had an IC50 at Tubulin of 1.5 µM.
On Tubulin (Bos taurus), `CCCC1Cc2cc(OC)ccc2-c2c(C=O)c3ccc(OC)cc3n21` (configuration not stated) displayed an inhibition below 10%.
With `COc1ccc(-c2c(C=O)c3ccc(OC)cc3n2C)cc1`, at Tubulin (Bos taurus), the inhibition stood at 30%.
